A selection: hits, their analogues and other compounds. The true share with any hit is near 4.4%.
AHR act – AHR activators, primary screen, cell-based, luminescence, luciferase reporter, human. actives 2.5% (n = 320,000). AHR-responsive luciferase reporter cells. Aryl hydrocarbon receptor (Homo sapiens), P35869. activation, % at 5 µM. AID 2796, 2010; in the data active = activation above about 47%;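 note: 0% = vehicle wells and 100% = reference agonist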
Tb MetRS inh – T. brucei MetRS inhibitors, primary screen, biochemical, luminescence | purified T. brucei MetRS, ATP depletion, Kinase-Glo luminescence | inhibition, % at 11.9 µM | AID 624268, 2012 | methionyl-tRNA synthetase (Trypanosoma brucei brucei) | actives 0.4% (n = 360,000);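 active = inhibition above a per-plate cutoff of the control wells' mean inhibition plus 3 SD, cut at about 5.5% in these data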;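 note: 0% = DMSO wells median and 100% = median of wells with control inhibitor compound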
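Dosing: 11.9 µM compound single dose, 0.9% DMSO; Assay system: purified T. brucei MetRS enzyme; Measured by: Kinase-Glo luciferase luminescence reporting remaining unconsumed ATP; Schedule: 15 min plus 2 h at 25 °C.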
MsrA inh – bovine MsrA enzyme inhibitors, primary screen, biochemical, absorbance, HTS. Methionine sulfoxide reductase A (Bos taurus). actives 0.75% (n = 360,000). inhibition, % at 15.5 µM. purified bovine MsrA, absorbance read-out; in the data active = inhibition above about 4.5%;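 note: 0% = vehicle wells with enzyme and 100% = reference inhibitor wells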
bovine MsrA act – bovine MsrA enzyme activators, primary screen, biochemical, absorbance, HTS. purified bovine MsrA, absorbance read-out. activation, % at 10.6 µM. actives 0.3% (n = 360,000). AID 602163, 2012; in the data active = activation above about 7.5%;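 note: 0% = vehicle and 100% = reference activator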
m5-HT2A agonist – mouse Htr2a agonists via beta-arrestin recruitment, primary screen, cell-based, luminescence; activation, % at 7.6 µM; actives 0.66% (n = 360,000); AID 624169, 2012; CHO-K1 mHTR2A beta-arrestin complementation; percent of 30 µM serotonin response;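 active = activation above a run cutoff, the mean activation of all tested compounds plus 3 SD, cut at about 14% in these data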;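 note: 0% = plate median of compound wells and 100% = 30 µM serotonin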
AI-2 QS modul – Vibrio harveyi AI-2 quorum sensing modulators, primary screen, JMH597 strain, luminescence/OD600 ratio | activity change, % at 7.5 µM | actives 0.4% (n = 300,000) | AID 2094, 2009 | Vibrio harveyi JMH597 AI-2 luminescence/OD600 ratio, 9 h; stronger effect = lower value; strain lacks LuxN and CqsS sensors; 0 = neutral-control median; in the data active = activity change below about -75%, passing the limit was not always enough;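 note: luminescence divided by OD600 gain over 9 h not by final OD600 alone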
AHR act cf – AHR activators, confirmation, cell-based, luminescence, luciferase reporter, human; human cells, AHR-responsive luciferase reporter; shares compounds with AHR act; activation, % at 9 µM; actives 87% (n = 2,300); in the data active = activation above about 49%;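 note: HepG2 hepatoma cells carrying a DRE-driven firefly luciferase reporter; 0% = vehicle wells and 100% = reference agonist wells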
PXR counter – human PXR activators, counter-screen for AHR activator project, cell-based, luciferase luminescence | shares compounds with AHR act | cell-based PXR reporter | activation, % at 11.6 µM | actives 88% (n = 2,300) | AID 434939, 2010; in the data active = activation above about 11%;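 note: human hepatoma DPX-2 cells expressing full-length human PXR; 0% = DMSO and 100% = reference agonist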
Target sequence (O75469 whole entry, looked up): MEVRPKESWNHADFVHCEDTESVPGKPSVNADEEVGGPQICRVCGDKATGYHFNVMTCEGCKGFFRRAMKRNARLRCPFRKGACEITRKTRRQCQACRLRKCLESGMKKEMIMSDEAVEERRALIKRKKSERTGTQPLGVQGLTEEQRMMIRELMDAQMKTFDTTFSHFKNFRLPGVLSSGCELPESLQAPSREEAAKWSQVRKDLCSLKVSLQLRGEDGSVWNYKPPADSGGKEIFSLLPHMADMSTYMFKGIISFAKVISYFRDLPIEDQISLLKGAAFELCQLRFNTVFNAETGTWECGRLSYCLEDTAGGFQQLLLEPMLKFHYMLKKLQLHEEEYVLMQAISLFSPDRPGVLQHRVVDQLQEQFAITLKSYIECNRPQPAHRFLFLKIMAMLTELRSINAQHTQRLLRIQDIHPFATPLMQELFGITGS
* hit, by the source's call; x = not tested or not shown.

SMILES | AHR act | Tb MetRS inh | MsrA inh | bovine MsrA act | m5-HT2A agonist | AI-2 QS modul | AHR act cf | PXR counter
CCOc1ccc2oc(C(=O)Nc3ccc4c(c3)OCO4)c(C)c2c1 | 83* | 1 | 1 | 2 | -12 | 23 | 38 | 25*
CCOC(=O)C(NC(=O)c1ccccc1)=C1CCCCC1 | 3 | -2 | -1 | -8 | 3 | 13 | x | x
O=C(Nc1ccccc1Oc1ccccc1)c1ccccc1F | 119* | 0 | 0 | -7 | -5 | 24 | 131* | 20*
Nc1nc2ccc(C(=O)Nc3ccccc3)cc2s1 | 100* | -1 | 0 | -12 | 5 | 20 | 137* | 48*
COc1ccc(C(=S)N2CCN(c3ccccc3C)CC2)cc1OC | x | 0 | -1 | -2 | -7 | x | x | x
Cc1ccc(-c2csc(-c3c[nH]c4ccccc34)n2)c(C)c1 | 106* | -1 | 0 | -3 | -7 | 3 | 115* | 24*
Cc1c(C(=O)CN2CCN(c3ccccc3)CC2)c2ccccc2n1C | -2 | 0 | 0 | -1 | 2 | 4 | x | x
COc1cc(NC(=O)c2noc(C)c2[N+](=O)[O-])c(OC)cc1Cl | 80* | 0 | 0 | -2 | 1 | 0 | 102* | 30*
Cn1c(CNC(=O)C(Cc2ccccc2)NC(=O)c2cccc(F)c2)cc(=O)n(C)c1=O (stereo not drawn) | 7 | -1 | 1 | -7 | 2 | -36 | x | x
COC(=O)c1cc(S(=O)(=O)NC2CCC(C)CC2)cn1C (stereo not drawn) | 4 | 0 | -1 | -2 | 0 | 20 | x | x
Cn1c(C(=O)N2CCC(C(N)=O)CC2)cc2cc(Cl)ccc21 | 101* | -1 | 1 | -12 | 7 | 4 | 116* | x
COc1ccc(NC(=O)CC(C)n2ccnc2)cc1 (stereo not drawn) | 7 | 0 | -1 | -4 | 0 | 15 | x | x
COc1ccc(Nc2nc3ccccc3n3nnnc23)cc1 | 99* | -1 | 2 | -10 | 4 | 4 | 103* | 29*
CN(C(=O)c1nn(C)c2c1CSc1ccccc1-2)c1ccc(F)cc1 | 105* | -1 | 0 | -6 | 0 | -2 | 47* | 64*
O=S(=O)(Nc1ccc(-c2cn3c(n2)SCC3)cc1)c1cc(F)ccc1F | x | 0 | 0 | -2 | -3 | x | x | x
COc1cc(NC(=O)C/C(C)=N/NC(=O)C(OC)c2ccccc2)c(OC)cc1Cl (stereo not drawn) | 105* | 0 | 0 | 3 | -5 | -14 | 24 | 10
CC(=O)ONC(=Nc1ccccc1)c1nonc1N | 1 | 1 | 1 | -8 | 4 | 23 | x | x
CC(C)C[C@H]1COc2cc(N3CCCC3)ccc2S(=O)(=O)N1 | x | x | 0 | x | x | x | x | x
CCn1ncc(Br)c1C(=O)Nc1ccccc1C(F)(F)F | 88* | 0 | 0 | 0 | 2 | 6 | 92* | 23*
CCCCN(C)CCNC(=O)c1cc2c(-c3ccccc3F)nn(C)c2s1 | 18 | 0 | 1 | -2 | -7 | 18 | x | x
CN=c1scc(C)n1/N=C/c1ccc(O)cc1 | -3 | -1 | 4 | -4 | 2 | 1 | x | x
COCCNC(=S)N=Nc1c(O)[nH]c2c(C)cc(C)cc12 | 116* | -1 | 1 | -1 | -1 | -5 | 93* | 71*
O=C(NCCc1ccccc1)c1n[nH]c2ccccc12 | 101* | 0 | -1 | 0 | -2 | -27 | 103* | 71*
